# ChEMBL document CHEMBL4257579, “Analogs of penfluridol as chemotherapeutic agents with reduced central nervous system activity” (Bioorg Med Chem Lett, 2018)
# Experiments:
# [1] = Tmax in C57BL/6J mouse brain at 10 mg/kg, ip treated daily for 7 consecutive days by LC/MS/MS analysis; type: ADME, organism-based
# [2] = molecular target: Alpha-1D adrenergic receptor (Homo sapiens, UniProt P25100); assay: Displacement of [3H]Prazosin from human alpha 1D adrenergic receptor expressed in HEK cells by radioligand binding assay; type: cell-based
# Sequence of Alpha-1D adrenergic receptor (P25100 whole entry): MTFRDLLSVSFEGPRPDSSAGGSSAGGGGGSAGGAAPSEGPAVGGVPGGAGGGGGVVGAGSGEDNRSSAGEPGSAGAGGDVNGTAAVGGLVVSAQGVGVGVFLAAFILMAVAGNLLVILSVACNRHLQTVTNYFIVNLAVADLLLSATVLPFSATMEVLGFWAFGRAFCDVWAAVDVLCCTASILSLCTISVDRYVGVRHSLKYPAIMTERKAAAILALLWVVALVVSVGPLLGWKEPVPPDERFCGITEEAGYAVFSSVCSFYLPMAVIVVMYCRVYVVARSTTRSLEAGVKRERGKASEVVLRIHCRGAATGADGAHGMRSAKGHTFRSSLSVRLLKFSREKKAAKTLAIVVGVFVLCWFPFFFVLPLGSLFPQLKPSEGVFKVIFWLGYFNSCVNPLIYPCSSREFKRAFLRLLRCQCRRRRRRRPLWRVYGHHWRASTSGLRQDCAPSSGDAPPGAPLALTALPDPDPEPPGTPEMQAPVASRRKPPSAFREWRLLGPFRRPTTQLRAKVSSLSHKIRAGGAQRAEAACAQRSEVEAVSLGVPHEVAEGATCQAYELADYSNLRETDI
# Outline: (§1)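 Ki values were calculated from the radioligand displacement data.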
# [3] = molecular target: Beta-3 adrenergic receptor (Homo sapiens, UniProt P13945); assay: Displacement of [3H]CGP12177 from human beta 3 adrenergic receptor expressed in HEK293FlpIN cells by radioligand binding assay relative to control; type: cell-based; settings: concentration not given here
# Sequence of Beta-3 adrenergic receptor (P13945 whole entry, looked up): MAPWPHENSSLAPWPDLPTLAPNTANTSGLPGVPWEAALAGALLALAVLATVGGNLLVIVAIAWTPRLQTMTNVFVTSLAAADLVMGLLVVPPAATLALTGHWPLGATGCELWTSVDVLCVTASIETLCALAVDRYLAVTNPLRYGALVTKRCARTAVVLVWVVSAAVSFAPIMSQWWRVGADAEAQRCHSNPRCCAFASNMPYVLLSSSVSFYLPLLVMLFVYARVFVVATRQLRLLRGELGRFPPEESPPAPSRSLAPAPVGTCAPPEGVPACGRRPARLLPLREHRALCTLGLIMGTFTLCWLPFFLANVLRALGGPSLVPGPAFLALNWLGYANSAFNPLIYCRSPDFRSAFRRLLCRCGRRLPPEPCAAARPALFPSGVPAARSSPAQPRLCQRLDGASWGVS
# [4] = molecular target: Alpha-2B adrenergic receptor (Homo sapiens) (UniProt P18089); assay: Displacement of [3H]Rauwolscine from human alpha 2B adrenergic receptor expressed in HEK293T cells by radioligand binding assay relative to control; type: cell-based; settings: concentration not given here
# Sequence of Alpha-2B adrenergic receptor (Homo sapiens) (P18089 whole entry): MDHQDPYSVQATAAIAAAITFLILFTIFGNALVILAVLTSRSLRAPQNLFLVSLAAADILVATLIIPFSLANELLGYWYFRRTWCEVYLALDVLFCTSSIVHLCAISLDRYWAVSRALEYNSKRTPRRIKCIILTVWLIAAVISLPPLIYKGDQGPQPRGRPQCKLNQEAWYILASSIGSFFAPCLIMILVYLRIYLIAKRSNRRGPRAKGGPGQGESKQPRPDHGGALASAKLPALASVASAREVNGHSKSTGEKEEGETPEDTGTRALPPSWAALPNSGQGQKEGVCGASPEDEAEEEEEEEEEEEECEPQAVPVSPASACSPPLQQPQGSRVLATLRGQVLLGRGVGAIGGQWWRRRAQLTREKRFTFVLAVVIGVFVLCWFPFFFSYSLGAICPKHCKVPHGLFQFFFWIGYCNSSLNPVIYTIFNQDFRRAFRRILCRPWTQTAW
# [5] = molecular target: Alpha-1D adrenergic receptor (Homo sapiens) (UniProt P25100); assay: Displacement of [3H]Prazosin from human alpha 1D adrenergic receptor expressed in HEK cells by radioligand binding assay relative to control; type: cell-based; settings: concentration not given here
# Sequence of Alpha-1D adrenergic receptor (Homo sapiens) (P25100 whole entry): as the sequence (P25100 whole entry) above
# [6] = molecular target: Alpha-2C adrenergic receptor (Homo sapiens, UniProt P18825); assay: Displacement of [3H]Rauwolscine from human alpha 2C adrenergic receptor expressed in MDCK cells by radioligand binding assay; type: cell-based; outline: as §1
# Sequence of Alpha-2C adrenergic receptor (P18825 whole entry): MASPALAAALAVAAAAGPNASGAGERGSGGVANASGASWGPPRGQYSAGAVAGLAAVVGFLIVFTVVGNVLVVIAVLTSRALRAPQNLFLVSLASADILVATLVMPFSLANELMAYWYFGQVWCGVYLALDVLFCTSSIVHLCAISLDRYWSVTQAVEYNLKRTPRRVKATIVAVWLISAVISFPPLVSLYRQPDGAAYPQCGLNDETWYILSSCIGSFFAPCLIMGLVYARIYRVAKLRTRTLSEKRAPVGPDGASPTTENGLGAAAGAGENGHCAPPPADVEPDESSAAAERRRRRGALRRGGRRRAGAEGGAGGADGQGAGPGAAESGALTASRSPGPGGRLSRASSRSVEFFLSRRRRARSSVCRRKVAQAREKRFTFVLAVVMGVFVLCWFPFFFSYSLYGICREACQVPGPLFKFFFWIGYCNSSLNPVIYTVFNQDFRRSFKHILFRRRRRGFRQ
SMILES,Tmax [1],Ki [2],inhibition [3],inhibition [4],inhibition [5],Ki [6]
COc1ccc(N(CCCCN2CCC(O)(c3ccc(Cl)c(C(F)(F)F)c3)CC2)c2ccc(OC)cc2)cc1,6 h,–,–,–,–,–
OC1(c2ccc(Cl)c(C(F)(F)F)c2)CCN(CCCC(c2ccc(F)cc2)c2ccc(F)cc2)CC1 [PENFLURIDOL],–,0.602 µM,94%,95.6%,95.7%,0.445 µM
